Results as given in ChEMBL document CHEMBL4316609, “Chemical synthesis and functional characterization of a new class of ceramide analogues as anti-cancer agents” (Bioorg Med Chem, 2019).
Activity calls are given as the source filed them. No cut-off for these calls is given here.

Experiments:
HepG2 [1] = experiment: Cytotoxicity against human HepG2 cells measured after 48 hrs by MTT assay; format: functional, cell-based; conditions: HepG2, 48 h
How it was run: (§1)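 Seeded at 7x10^3 cells/well and allowed 24 h to attach. Compounds added at final 0 to 200 μM and incubated 48 h. Viability read by MTT. IC50 taken as the concentration giving 50% growth inhibition; mean ± SD, N = 4.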

A-431 = experiment: Cytotoxicity against human A431 cells measured after 48 hrs by MTT assay; format: functional, cell-based; conditions: A-431, 48 h; how it was run: as §1
[2] = Cytotoxicity against human SA cells measured after 48 hrs by MTT assay; format: functional, cell-based; conditions: +SA cell; how it was run: as §1
MCF7 [3] = experiment: Cytotoxicity against human MCF7 cells measured after 48 hrs by MTT assay; format: functional, cell-based; conditions: MCF7, 48 h; how it was run: as §1
SiHa = experiment: Cytotoxicity against human SiHa cells measured after 48 hrs by MTT assay; format: functional, cell-based; how it was run: as §1
SW-620 [4] = experiment: Cytotoxicity against human SW620 cells measured after 48 hrs by MTT assay; format: functional, cell-based; conditions: SW-620, 48 h; how it was run: as §1
SW-620 [5] = experiment: Induction of apoptosis in human SW620 cells assessed as morphological changes by measuring appearance of shining cells at cytotoxic IC50 measured after 8 to 24 hrs by Hoechst 33342 staining based fluorescence microscopic analysis; format: functional, cell-based
LS-411N = experiment: Potentiation of TRAIL-induced cytotoxicity against human LS411N cells assessed as reduction in cell growth at cytotoxic IC50 measured after 48 hrs by MTT assay; format: functional, cell-based
How it was run: (§2)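 Viability read by MTT. Growth inhibition calculated as OD570 of untreated minus OD570 of treated cells; mean and SD.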

SW-620 [6] = experiment: Potentiation of TRAIL-induced cytotoxicity against human SW620 cells assessed as reduction in cell growth at cytotoxic IC50 measured after 48 hrs by MTT assay; format: functional, cell-based; how it was run: as §2
MCF7 [7] = experiment: Potentiation of TRAIL-induced cytotoxicity against human MCF7 cells assessed as reduction in cell growth at cytotoxic IC50 measured after 48 hrs by MTT assay; format: functional, cell-based; how it was run: as §2
HeLa = experiment: Potentiation of TRAIL-induced cytotoxicity against human HeLa cells assessed as reduction in cell growth at cytotoxic IC50 measured after 48 hrs by MTT assay; format: functional, cell-based; how it was run: as §2
HepG2 [8] = experiment: Potentiation of TRAIL-induced cytotoxicity against human HepG2 cells assessed as reduction in cell growth at cytotoxic IC50 measured after 48 hrs by MTT assay; format: functional, cell-based; how it was run: as §2
SW-620 [9] = experiment: Induction of apoptosis in human SW620 cells assessed as Bcl-xl protein level at 15 uM measured after 48 hrs by Western blot analysis relative to beta-actin (reference value: 1); format: functional
SW-620 [10] = experiment: Induction of apoptosis in human SW620 cells assessed as Bcl-xl protein level at 10 uM measured after 48 hrs by Western blot analysis relative to beta-actin (reference value: 1); format: functional
SW-620 [11] = experiment: Induction of apoptosis in human SW620 cells assessed as XIAP protein level at 10 uM measured after 48 hrs by Western blot analysis relative to beta-actin (reference value: 1); format: functional
SW-620 [12] = experiment: Induction of apoptosis in human SW620 cells assessed as XIAP protein level at 15 uM measured after 48 hrs by Western blot analysis relative to beta-actin (reference value: 1); format: functional
SW-620 [13] = experiment: Induction of apoptosis in human SW620 cells assessed as XIAP protein level at 20 uM measured after 48 hrs by Western blot analysis relative to beta-actin (reference value: 1); format: functional
SW-620 [14] = experiment: Antitumor activity against human SW620 cells xenografted in athymic mouse assessed as suppression of tumor growth at 100 mg/kg administered as injection every other day for 15 days measured during compound dosing; format: functional, organism-based
How it was run: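 SW620 colon carcinoma cells (3x10^6 per mouse) implanted subcutaneously in athymic mice. Randomised at 60-80 mm³ tumour size, n=6 per group. Dosed 100 mg/kg on alternate days for 15 days. Vehicle control received 200 μL 1% polyoxyethylated castor oil. Tumour measured in three diameters with a caliper to give volume.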

SW-620 [15] = experiment: Induction of apoptosis in human SW620 cells assessed as Bcl-xl protein level at 20 uM measured after 48 hrs by Western blot analysis relative to beta-actin (reference value: 1); format: functional
SW-620 [16] = experiment: Toxicity in athymic mouse xenografted with human SW620 cells assessed as serum creatine kinase level at 100 mg/kg administered as injection every other day for 15 days measured post last dose by ELISA (reference value: 1.94 +/- 1.04 U/L); conditions: in vivo, 360 h

In the case of `CCCCCCCCCCCCCCNC(=O)[C@@H](NC(=O)c1cc2ccccc2n1C)[C@@H](C)O`, the IC50 (HepG2 [1]) is reported as 34.5 µM, the IC50 (A-431) is reported as 13.7 µM and the IC50 [2] is reported as 25.7 µM. It also gave an IC50 (MCF7 [3]) of 25.7 µM, an IC50 (SiHa) of 26.5 µM and an IC50 (SW-620 [4]) of 21.5 µM. The Activity (SW-620 [5]) was “Active”.
`CCCCCCCCCCCCCCCCCCNC(=O)[C@@H](NC(=O)c1nccc2ccccc12)[C@@H](C)O` gave an IC50 (HepG2 [1]) of 96.9 µM, an IC50 (A-431) of 44.1 µM and an IC50 [2] of 49.1 µM. The IC50 (MCF7 [3]) was 30.8 µM, the IC50 (SiHa) was 51.2 µM and the Activity (LS-411N) was “Active”. The Activity (SW-620 [6]) was “Active”, the Activity (MCF7 [7]) was “Active” and the Activity (HeLa) was “Active”. The Activity (HepG2 [8]) was “Active”.
`CCCCCCCCCCCCNC(=O)[C@@H](NC(=O)c1ccco1)[C@@H](C)O` showed an IC50 (A-431) of 92.4 µM, an IC50 [2] of 93.5 µM and an IC50 (MCF7 [3]) of 67.5 µM. The IC50 (SiHa) was 64.3 µM, the IC50 (SW-620 [4]) was 87.5 µM and the Activity (LS-411N) was “Active”. For the same compound, the Activity (SW-620 [6]) was “Active”, the Activity (MCF7 [7]) was “Active” and the Activity (HeLa) was “Active”. For the same compound, the Activity (HepG2 [8]) was “Active”.
For `CCCCCCCCCCCCCCNC(=O)[C@@H](N)[C@@H](C)O`, the “fold change (FC)” value (SW-620 [9]) was 0.68, the “fold change (FC)” value (SW-620 [10]) was 0.82 and the IC50 (A-431) was 14.6 µM. For the same compound, the IC50 [2] was 11 µM, the IC50 (MCF7 [3]) was 10.7 µM and the IC50 (SiHa) was 11 µM. The IC50 (SW-620 [4]) was 18.7 µM, the “fold change (FC)” value (SW-620 [11]) was 1.22 and the “fold change (FC)” value (SW-620 [12]) was 1.29. The “fold change (FC)” value (SW-620 [13]) was 0.15, the Activity (SW-620 [14]) was “Active” and the “fold change (FC)” value (SW-620 [15]) was 0.34. The Activity (SW-620 [16]) was 2.98 U/L.
In the case of `CCCCCCCCCCCCCCNC(=O)[C@@H](NC(=O)Cc1c[nH]c2ccccc12)[C@@H](C)O`, the “fold change (FC)” value (SW-620 [9]) is reported as 1.46, the “fold change (FC)” value (SW-620 [10]) is reported as 1.32 and the IC50 (HepG2 [1]) is reported as 21.1 µM. For the same compound, the IC50 (A-431) was 15.5 µM, the IC50 [2] was 11.5 µM and the IC50 (MCF7 [3]) was 6.81 µM. The IC50 (SiHa) was 4.8 µM, the IC50 (SW-620 [4]) was 22 µM and the Activity (SW-620 [5]) was “Active”. For the same compound, the “fold change (FC)” value (SW-620 [11]) was 1.03, the “fold change (FC)” value (SW-620 [12]) was 0.86 and the “fold change (FC)” value (SW-620 [13]) was 0.06. The Activity (SW-620 [14]) was “Active”, the “fold change (FC)” value (SW-620 [15]) was 0.47 and the Activity (SW-620 [16]) was 2.44 U/L.
`CCCCCCCCNC(=O)[C@@H](NC(=O)c1cc2ccccc2o1)[C@@H](C)O` gave an IC50 (HepG2 [1]) of 81.3 µM, an IC50 (A-431) of 52.7 µM and an IC50 [2] of 40.8 µM. The IC50 (MCF7 [3]) was 47.2 µM, the IC50 (SiHa) was 66.5 µM and the IC50 (SW-620 [4]) was 200 µM. For the same compound, the Activity (LS-411N) was “Active”, the Activity (SW-620 [6]) was “Active” and the Activity (MCF7 [7]) was “Active”. The Activity (HeLa) was “Active” and the Activity (HepG2 [8]) was “Active”.
`C/C=C/C=C/C(=O)N[C@H](C(=O)NCCCCCCCC)[C@@H](C)O` gave an IC50 (A-431) of 58.2 µM, an IC50 [2] of 40.4 µM and an IC50 (SW-620 [4]) of 200 µM. The Activity (LS-411N) was “Active”, the Activity (SW-620 [6]) was “Active” and the Activity (MCF7 [7]) was “Active”. The Activity (HeLa) was “Active” and the Activity (HepG2 [8]) was “Active”.
For `CCCCCCCCCCCCCCNC(=O)[C@@H](NS(=O)(=O)c1ccc(C)cc1)[C@@H](C)O`, the “fold change (FC)” value (SW-620 [9]) was 0.73, the “fold change (FC)” value (SW-620 [10]) was 0.88 and the IC50 (HepG2 [1]) was 10.9 µM. The IC50 (A-431) was 12 µM, the IC50 [2] was 10.9 µM and the IC50 (MCF7 [3]) was 12.9 µM. For the same compound, the IC50 (SiHa) was 19.2 µM, the IC50 (SW-620 [4]) was 15.2 µM and the Activity (SW-620 [5]) was “Active”. The “fold change (FC)” value (SW-620 [11]) was 1.06, the “fold change (FC)” value (SW-620 [12]) was 1 and the “fold change (FC)” value (SW-620 [13]) was 0.94. For the same compound, the Activity (SW-620 [14]) was “Active”, the “fold change (FC)” value (SW-620 [15]) was 0.67 and the Activity (SW-620 [16]) was 2.32 U/L.
Compound `CCCCCCCCCCCCNC(=O)[C@@H](NC(=O)c1ccccc1)[C@@H](C)O` has an IC50 (A-431) of 41.2 µM, an IC50 [2] of 75.5 µM and an IC50 (MCF7 [3]) of 36.6 µM. For the same compound, the IC50 (SiHa) was 63.9 µM, the IC50 (SW-620 [4]) was 200 µM and the Activity (LS-411N) was “Active”. The Activity (SW-620 [6]) was “Active”, the Activity (MCF7 [7]) was “Active” and the Activity (HeLa) was “Active”. For the same compound, the Activity (HepG2 [8]) was “Active”.
With `CCCCCCCCCCCCCCNC(=O)[C@@H](NS(=O)(=O)c1ccc2ccccc2c1)[C@@H](C)O` the “fold change (FC)” value (SW-620 [9]) was 1.08, the “fold change (FC)” value (SW-620 [10]) was 1.05 and the IC50 (HepG2 [1]) was 11.4 µM. For the same compound, the IC50 (A-431) was 19.6 µM, the IC50 [2] was 10.2 µM and the IC50 (MCF7 [3]) was 12.2 µM. For the same compound, the IC50 (SiHa) was 11.1 µM, the IC50 (SW-620 [4]) was 9.36 µM and the Activity (SW-620 [5]) was “Active”. The “fold change (FC)” value (SW-620 [11]) was 1.21, the “fold change (FC)” value (SW-620 [12]) was 1.14 and the “fold change (FC)” value (SW-620 [13]) was 0.93. The Activity (SW-620 [14]) was “Active”, the “fold change (FC)” value (SW-620 [15]) was 0.55 and the Activity (SW-620 [16]) was 2.63 U/L.
`CCCCCCCCNC(=O)[C@@H](NC(=O)c1cccs1)[C@@H](C)O` showed an IC50 (A-431) of 32.1 µM, an IC50 [2] of 60.9 µM and an IC50 (MCF7 [3]) of 72.5 µM. The IC50 (SiHa) was 91.9 µM, the Activity (LS-411N) was “Active” and the Activity (SW-620 [6]) was “Active”. The Activity (MCF7 [7]) was “Active”, the Activity (HeLa) was “Active” and the Activity (HepG2 [8]) was “Active”.
`CCCCCCCCCCCCNC(=O)[C@@H](NC(=O)c1nccc2ccccc12)[C@@H](C)O` showed an IC50 (HepG2 [1]) of 65.7 µM, an IC50 (A-431) of 62.8 µM and an IC50 [2] of 51.9 µM. The IC50 (MCF7 [3]) was 50.5 µM, the IC50 (SiHa) was 56.6 µM and the IC50 (SW-620 [4]) was 65.8 µM. The Activity (LS-411N) was “Active”, the Activity (SW-620 [6]) was “Active” and the Activity (MCF7 [7]) was “Active”. For the same compound, the Activity (HeLa) was “Active” and the Activity (HepG2 [8]) was “Active”.
